PAFAH1B3 inh – inhibitors of human PAFAH1B3 | recombinant PAFAH1B3, FP-rhodamine probe, fluorescence polarization | inhibition, % at 3.39 µM | actives 0.28% (n = 340,000) | AID 492972;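 active = inhibition above the screen-wide average of all tested compounds plus 3 SD, cut at about 25% in these data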;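 note: 0% = enzyme with DMSO only and 100% = wells lacking PAFAH1B3 protein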
PAFAH2 FP inh – inhibitors of human PAFAH2 | Q99487 | recombinant PAFAH2, FP-rhodamine activity probe, fluorescence polarization | AID 492956 | actives 0.99% (n = 340,000) | inhibition, % at 3.39 µM;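 active = inhibition above the mean over all tested compounds plus 3 SD, cut at about 30% in these data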;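 note: inhibitors block probe labeling of enzyme so polarization drops; 0% = enzyme with DMSO and 100% = wells lacking PAFAH2 protein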
ARFGAP1 inhibitor – inhibits rat ARF GTPase activating protein 1; Arfgap1-stimulated ARF1 GTP hydrolysis, GDP FP detection; AID 651572; inhibition, % at 16.5 µM; actives 0.26% (n = 360,000);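 active = inhibition above a per-plate limit, mean inhibition of low control wells plus 3 SD, cut at about 25% in these data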;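 note: 0% = DMSO wells with enzyme and 100% = wells lacking Arfgap1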
Target sequence (Q62848 1-136 limits assumed): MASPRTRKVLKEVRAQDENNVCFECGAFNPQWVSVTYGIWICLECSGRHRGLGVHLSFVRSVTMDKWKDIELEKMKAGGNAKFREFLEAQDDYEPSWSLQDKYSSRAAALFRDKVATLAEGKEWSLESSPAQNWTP
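System: truncated rat Arfgap1 GAP domain / Benchmarks: high control wells lacking Arfgap1, low control full reaction with DMSO / Times: compound-enzyme preincubation 20 min, reaction 120 min, detection 60 min, 25 °C / Repeats: one replicate per compound / Also added: human ARF1(Δ1-17)-GTP substrate / Measured by: Tracer-displacement fluorescence polarization with EDTA stop, 620/688 nm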
PAFAH1B2 FP inh – PAFAH1B2 (human) inhibition. P68402. actives 1.2% (n = 340,000). recombinant PAFAH1B2, FP-rhodamine activity probe, fluorescence polarization. inhibition, % at 3.39 µM;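 active = inhibition above the mean of all tested compounds plus 3 SD, cut at about 24% in these data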;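 note: 0% = enzyme with DMSO and 100% = wells lacking PAFAH1B2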
pPAFAH FP inh – inhibitors of human plasma PAF acetylhydrolase (pPAFAH). Q13093. recombinant pPAFAH, FP-rhodamine probe fluorescence polarization. inhibition, % at 3.39 µM. actives 1.5% (n = 330,000). AID 463082;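 active = inhibition above the mean inhibition across the screen plus 3 SD, cut at about 25% in these data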;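 note: inhibitors block binding of the rhodamine activity-based probe so polarization drops; 0% = enzyme with DMSO and 100% = wells lacking pPAFAH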
Target sequence (Q13093 whole entry, looked up): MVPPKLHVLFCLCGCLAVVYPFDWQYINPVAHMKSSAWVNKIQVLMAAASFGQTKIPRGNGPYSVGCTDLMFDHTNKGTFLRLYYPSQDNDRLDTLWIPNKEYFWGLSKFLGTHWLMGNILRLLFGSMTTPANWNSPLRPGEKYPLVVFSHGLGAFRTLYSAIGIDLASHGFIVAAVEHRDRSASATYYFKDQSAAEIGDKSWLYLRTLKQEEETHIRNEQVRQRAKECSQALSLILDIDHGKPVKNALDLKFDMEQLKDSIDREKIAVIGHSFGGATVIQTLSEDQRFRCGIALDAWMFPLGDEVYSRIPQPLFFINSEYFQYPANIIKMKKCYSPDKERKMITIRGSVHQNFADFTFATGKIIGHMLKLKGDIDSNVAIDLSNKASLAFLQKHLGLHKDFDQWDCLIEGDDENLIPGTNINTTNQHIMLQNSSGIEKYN
ASAP1 inh – blocks human ASAP1-stimulated Arf1 GTP hydrolysis. GDP FP detection. inhibition, % at 16.5 µM. Q9ULH1. actives 0.19% (n = 360,000). AID 624377; in the data active = inhibition above about 25%;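 note: 0% = vehicle with enzyme and substrate and 100% = no enzyme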
* hit, by the source's call; / = no result shown. Rows were chosen to be rich in hits. Some 2.7% of all compounds tested hit in one or more screens of this group.

SMILES	PAFAH1B3 inh	PAFAH2 FP inh	ARFGAP1 inhibitor	PAFAH1B2 FP inh	pPAFAH FP inh	ASAP1 inh
CCCC(=O)N(c1ccc2oc(=O)sc2c1)S(=O)(=O)c1cccs1	14	35*	5	6	10	1
C[C@H](CO)N1C[C@H](C)[C@@H](CN(C)S(=O)(=O)c2ccc(F)cc2)Oc2c(NC(=O)Nc3ccc(C(F)(F)F)cc3)cccc2C1=O	-24	-30	-5	24*	7	-9
COc1ccccc1NS(=O)(=O)c1cccc(-n2c(O)c(C=Nc3ccccc3C(=O)O)c3ccccc3c2=O)c1	6	83*	-14	7	30*	-12
Cc1ccc(S(=O)(=O)N2[C@@H](c3ccc(Cl)cc3)C(C(=O)O)=CC[C@H]2c2ccc(C(C)C)cc2)cc1	8	16	-25	93*	3	-19
CC1CCCC(NC(=O)COC(=O)c2ccc(S(=O)(=O)N3CCOCC3)cc2)C1C (stereo not given)	4	-4	7	1	4	-9
O=C(O/N=C/c1ccc(Br)cc1)c1ccc(F)cc1	2	67*	4	45*	-2	2
O=C1CCSC2=C1SCc1sccc12	/	/	-4	/	/	7
Cc1cccc(/N=C/c2nc(-c3ccccc3Br)oc2O)n1	3	66*	6	4	32*	1
Cc1ccc(SCc2cn3c(C)csc3n2)cc1	0	-2	-5	53*	2	-9
COCCNc1ncnc2c1[nH]c1ccccc12	6	-3	3	5	28*	1
Cc1cc(C)cc(CSc2ccc(S(=O)(=O)N3CCCC3)cn2)c1	10	-3	3	1	5	-4
CCC(=O)NCc1c(C)c(C)n(Cc2ccccc2)c1-n1cccc1	-1	5	2	28*	5	0
O=C1OC(Nc2cc(Br)cc3cccnc23)c2ccccc21 (stereo not given)	69*	22	9	18	30*	20
Cc1nc2cc(NCc3ccc(Cl)cc3)ccc2n1C	-2	-2	13	28*	1	13
O=S(=O)(Nc1cc(Sc2ncn[nH]2)c(O)c2ccccc12)c1ccccc1	/	/	5	/	/	25*
Cc1ccc(CNS(=O)(=O)c2ccc(Br)s2)cc1	3	3	1	25*	12	-4
CC1=C(C(=O)N2CCOCC2)CC(CC(=O)NCCCCc2ccccc2)C(=O)N1CCC1=CCCCC1 (stereo not given)	/	/	6	/	/	1
CCOC(=O)c1c(C)[nH]c(C)c1S(=O)(=O)NCC(=O)Nc1ccccn1	6	1	0	-3	5	3
O=C1/C(=C\c2ccco2)SC(=S)N1C1CCCCC1	/	/	/	/	33*	/
Oc1ccc(/C=N/Nc2ncnc3c2ncn3Cc2ccccc2)cc1O	-1	15	-1	3	30*	-5
Cc1ccc(CCNC(=O)CCNS(=O)(=O)c2ccc3c(c2)oc(=O)n3C)cc1	4	4	-1	6	9	2
O=C(CSc1ncccn1)NCc1cccs1	0	4	11	4	4	8
Cc1cccc(N=C2NC(=O)/C(=C/c3cccn3C)S2)c1C	8	10	-1	3	32*	3
CCC(C)Sc1ccc(-c2nc3ccc(C)cn3c2NCc2ccccc2)cc1OC (stereo not given)	2	9	/	10	27*	/
O=C(COC(=O)C12CC3CC(CC(Br)(C3)C1)C2)Nc1c(F)cccc1F	14	11	-7	35*	-5	-12
SMILES	PAFAH1B3 inh	PAFAH2 FP inh	ARFGAP1 inhibitor	PAFAH1B2 FP inh	pPAFAH FP inh	ASAP1 inh
O=C(C(=O)N1CCN(S(=O)(=O)c2ccc(F)cc2)CC1)c1cccc(C(F)(F)F)c1	/	/	-5	/	/	-2
O=C(NCCO)Nc1ccc2nc(-c3ccco3)c(-c3ccco3)nc2c1	/	/	/	/	72*	/
N#C/C(=N\Nc1ccc(Cl)cc1)C(=O)c1ccsc1	9	19	-1	9	33*	7
N#CC(c1ccc(=O)[nH]n1)c1ccc(Cl)cc1Cl (stereo not given)	3	1	16	6	34*	-8
NC(=O)c1ccc(NC(=O)COC(=O)CCSc2ccccc2)cc1	1	-6	-3	4	10	-7
CN(Cc1ccccc1)C(=O)c1cccc(NC(=O)Cc2cccc(NC(=O)C3CCN(C(=O)CCc4ccccc4)CC3)c2)c1	/	/	6	/	/	10
O=C(NCCO)c1cc2ccccc2cc1O	-4	-3	6	1	3	0
CN(C)c1ccc(N(C)C)c(C(O)(c2ccccc2)c2ccccc2)c1	/	/	-1	/	/	-9
CCC(=O)Nc1c(C#N)c2nc3ccccc3nc2n1-c1ccc(C)cc1	6	3	-2	3	/	-10
Cc1ccc2cccc(OC(=O)c3cccnc3Oc3ccccc3)c2n1	/	/	-2	/	/	6
CC(=O)Oc1cc(C(=O)OCC(=O)NC23CC4CC(CC(C4)C2)C3)cc(OC(C)=O)c1OC(C)=O	3	88*	-6	65*	/	5
COc1ccc2c3c(cccc13)OC2=O	10	12	-17	-3	4	1
C=CC1=CCN(S(=O)C(C)(C)C)[C@H]1CCO (stereo not given in full)	1	-1	11	2	/	2
Nc1nc(SCc2ccc(Br)cc2)n[nH]1	14	1	4	15	4	-5
COc1cccc(CN2CCNC(=O)C2CC(=O)NCCn2cccn2)c1OC (stereo not given)	7	-2	-3	13	-1	-1
CC1CCC(NC(=O)c2cccc(S(=O)(=O)N3CCN(C)CC3)c2)CC1 (stereo not given)	4	5	1	26*	4	9
O=C(Cc1nnc(NC(=O)c2ccccc2)s1)N/N=C\c1ccc(O)c(O)c1	12	16	11	3	27*	3
Clc1cccc(Cl)c1CNc1ccc(N2CCCC2)cc1	/	/	-2	/	27*	-6
C[C@@H]1CN(c2ccc(N3CCN(C(=O)OC(C)(C)C)C[C@@H]3C)cc2C#N)CCN1Cc1ccccc1	/	/	4	/	/	-7
O=C(/C(=N\Nc1ccc(Br)cc1)Sc1nnnn1-c1ccccc1)c1ccccc1	11	8	0	20	0	7
COC(=O)c1c(C)[nH]c(C(=O)COC(=O)CCNS(=O)(=O)c2cccc(C(F)(F)F)c2)c1C	0	-1	5	-6	33*	-14
COC(=O)Cc1nnn2c1[C@@H](C)[C@@H](c1ccccc1Br)OC[C@@H]2c1ccccc1	/	/	4	/	/	2
O=C(C(=O)N1CCN(S(=O)(=O)c2ccccc2)CC1)c1cccc(C(F)(F)F)c1	/	/	8	/	/	-10
